The values that follow come from publication PMC12059896 (ACS Omega, 2025).

For series [1] the following is noted: cited from earlier work.
The subject of series [2] is PC-3 cells. Kind of series: XTT cytotoxicity assay in PC-3 cells. Type of series: cell-based. Conditions: 24 h and 72 h, n = 4 (Figures 6, 7). Put shortly: (§1)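 Cells kept in RPMI with 10% FBS and 1% penicillin–streptomycin at 37 °C, 5% CO2. Seeded at 6 × 10^3 (LNCaP) or 3 × 10^3 (PC-3) per well, attached 24 h, then exposed to free drugs or leucine-coupled drugs. At 24 and 72 h, XTT added for 3 h at 37 °C; absorbance read at 450 nm. Controls: 0.05% DMSO and medium alone. Mean ± SD, n = 4.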

In another series the test system is LNCaP cells. Nature of the series: XTT cytotoxicity assay in LNCaP cells. Type of series: cell-based. Conditions: 24 h and 72 h, n = 4 (Figures 6, 7). The gist of the method:
as §1

The subject of series [3] is PC-3 cells. The conditions noted are these: PC-3 cells do not express PSA; ref 10 (Bakthavatsalam et al. 2020); cited from earlier work.

Turning to `CCc1c2c(nc3ccc(O)cc13)-c1cc3c(c(=O)n1C2)COC(=O)[C@]3(O)CC` [SN-38, 7-Ethyl-10-hydroxycamptothecin], in series [1], the “potency relative to CPT-11 in inducing antitumor activity” value is reported as 100- to 1000 fold. Also, the “cytotoxicity of drug compared with its leucine conjugate, PC-3” value with PC-3 cells [2] is “comparable cytotoxicity”. Moreover, in the series on LNCaP cells, the “cytotoxicity of drug compared with its leucine conjugate, LNCaP” value is recorded as “comparable cytotoxicity”.

As to `COC1C(=O)C2(C)C(OC)CC3OCC3(OC(C)=O)C2C(OC(=O)c2ccccc2)C2(O)CC(OC(=O)C(OC(=O)C(N)CC(C)C)C(NC(=O)OC(C)(C)C)c3ccccc3)C(C)=C1C2(C)C` [L-cabazitaxel, NH2-Leu-Cabazitaxel], the “cytotoxicity of drug compared with its leucine conjugate, PC-3” value in the series on PC-3 cells [2] was “comparable cytotoxicity”. The “cytotoxicity of drug compared with its leucine conjugate, LNCaP” value in the series with LNCaP cells is “comparable cytotoxicity”.

On to `CO[C@H]1C(=O)[C@]2(C)[C@@H](OC)C[C@H]3OC[C@@]3(OC(C)=O)[C@H]2[C@H](OC(=O)c2ccccc2)[C@]2(O)C[C@H](OC(=O)[C@H](O)[C@@H](NC(=O)OC(C)(C)C)c3ccccc3)C(C)=C1C2(C)C` [cabazitaxel], for which, in the series on PC-3 cells [2], the “cytotoxicity of drug compared with its leucine conjugate, PC-3” value was “comparable cytotoxicity”. Further, the “cytotoxicity of drug compared with its leucine conjugate, LNCaP” value in the series with LNCaP cells is “comparable cytotoxicity”.

Consider `CCc1c2c(nc3ccc(O)cc13)-c1cc3c(c(=O)n1C2)COC(=O)C3(CC)OC(=O)C(N)CC(C)C` (stereo not shown) [L–SN–38, NH2-Leu–SN–38], for which, in the series with PC-3 cells [2], the “cytotoxicity of drug compared with its leucine conjugate, PC-3” value is “comparable cytotoxicity”. Also, in the series with LNCaP cells, the “cytotoxicity of drug compared with its leucine conjugate, LNCaP” value is on record as “comparable cytotoxicity”.

As to Ac-HSSKLQL-PAB-dithiocarbamate, the “cytotoxicity in PC-3 cells” value in the series with PC-3 cells [3] was “demonstrated cytotoxicity in PC-3 cells”.
